Source: ChEMBL document CHEMBL2202955, “Identification of Potent, Selective, Cell-Active Inhibitors of the Histone Lysine Methyltransferase EZH2” (ACS Med Chem Lett, 2012)

Experiments:
[1] = biological target: EZH2/SUZ12/EED/RBBP7/RBBP4; assay: Inhibition of PRC2 complex of FLAG-EZH2, EED, SUZ12, AEBP2 and RbAp48 using histone H3 peptide (21 to 44) as substrate and [3H]SAM after 30 mins; format: protein-complex assay; conditions: read-out: Ki(app)
[2] = biological target: Histone-lysine N-methyltransferase EZH2 (Homo sapiens, UniProt Q15910); assay: Inhibition of EZH2-mediated nuclear H3K27 methylation in human HCC1806 cells after 72 hrs by immunofluorescence analysis; format: cell-based
Chain of Histone-lysine N-methyltransferase EZH2 (Q15910 whole entry): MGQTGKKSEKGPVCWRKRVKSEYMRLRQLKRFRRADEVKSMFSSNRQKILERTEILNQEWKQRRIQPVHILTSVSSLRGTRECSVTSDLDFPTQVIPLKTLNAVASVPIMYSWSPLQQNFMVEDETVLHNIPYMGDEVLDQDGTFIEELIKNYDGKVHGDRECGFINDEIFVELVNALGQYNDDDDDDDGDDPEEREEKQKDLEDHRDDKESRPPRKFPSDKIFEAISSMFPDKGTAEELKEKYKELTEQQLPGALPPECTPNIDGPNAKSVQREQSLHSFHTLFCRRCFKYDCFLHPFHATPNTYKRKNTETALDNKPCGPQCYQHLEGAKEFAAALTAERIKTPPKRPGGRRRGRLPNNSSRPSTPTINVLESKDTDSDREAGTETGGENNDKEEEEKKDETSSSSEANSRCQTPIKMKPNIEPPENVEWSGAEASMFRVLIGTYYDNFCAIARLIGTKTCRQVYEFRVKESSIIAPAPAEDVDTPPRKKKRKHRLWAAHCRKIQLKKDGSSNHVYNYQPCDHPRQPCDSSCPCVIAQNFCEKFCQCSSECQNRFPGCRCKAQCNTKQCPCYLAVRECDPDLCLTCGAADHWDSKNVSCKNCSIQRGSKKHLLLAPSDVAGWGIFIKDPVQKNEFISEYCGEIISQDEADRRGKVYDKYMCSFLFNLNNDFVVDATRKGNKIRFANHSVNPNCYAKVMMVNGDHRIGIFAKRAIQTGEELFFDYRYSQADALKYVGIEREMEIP
Procedure, shortened: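 HCC1806 breast cancer cells were exposed to compound for 72 h. Nuclear H3K27me3 was quantified by an immunofluorescence imaging assay and normalized to total H3. Values are the mean of at least three independent replicates.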

Row | Ki [1] | IC50 [2] | Structure (SMILES)
1 | 0.014 µM | 2 µM | Cc1cc(C)c(CNC(=O)c2cc(-c3ccnc(N4CCN(C)CC4)c3)cc3c2cnn3C(C)C)c(=O)[nH]1
2 | 0.074 µM | 2.51 µM | Cc1cc(C)c(CNC(=O)c2cc(C3CC3)cc3c2cnn3C(C)C)c(=O)[nH]1
